Values joined by “and” are separate entries in the source; they are usually repeats but may differ in a detail not shown here. Equal values may be shown once.
How the values were obtained:
Substance-P receptor [1] = target: T1, Substance-P receptor (Homo sapiens, UniProt P25103); test: Antagonist activity at human NK1 receptor expressed in CHO cells assessed as inhibition of substance P-induced inositol phosphate generation at 100 nM; assay type: functional, cell-based
[2] = Inhibition of sodium channel
Outline: (§1)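 Ion-channel binding assay; IC50 values calculated for sodium channel and for calcium channel (diltiazem site).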

Gerbillinae [3] = test: Inhibition of GR-73632-induced foot tapping in gerbils at 3 mg/kg, iv after 24 hrs; assay type: functional; details: Gerbillinae, iv, 24 h
Outline: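 Gerbils dosed iv at 3 mg/kg; foot tapping induced by NK1 agonist GR73632 evaluated 24 h post-dose; percent inhibition of the tapping response.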

[4] = Displacement of diltiazem […] from calcium channel; outline: as §1
Substance-P receptor [5] = target: T1, Substance-P receptor; test: Displacement of [125I]substance P from human NK1 receptor expressed in CHO cells in the presence of 50 percent human serum; assay type: cell-based
Substance-P receptor [6] = target: T1, Substance-P receptor; test: Displacement of [125I]substance P from human NK1 receptor expressed in CHO cells; assay type: cell-based
Outline: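 Competition binding: [125I]-labelled substance P displaced from cloned human NK1 receptor expressed in CHO cells; IC50 reported as mean of n = 3.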

Gerbillinae [7] = test: Inhibition of GR-73632-induced foot tapping in gerbils at 1 mg/kg, iv after 1 hr; assay type: functional
Outline: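 Gerbils given 1 mg/kg iv; GR73632-induced foot tapping challenged 1 h after dosing; inhibition of tapping scored.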

T1 sequence (P25103 whole entry): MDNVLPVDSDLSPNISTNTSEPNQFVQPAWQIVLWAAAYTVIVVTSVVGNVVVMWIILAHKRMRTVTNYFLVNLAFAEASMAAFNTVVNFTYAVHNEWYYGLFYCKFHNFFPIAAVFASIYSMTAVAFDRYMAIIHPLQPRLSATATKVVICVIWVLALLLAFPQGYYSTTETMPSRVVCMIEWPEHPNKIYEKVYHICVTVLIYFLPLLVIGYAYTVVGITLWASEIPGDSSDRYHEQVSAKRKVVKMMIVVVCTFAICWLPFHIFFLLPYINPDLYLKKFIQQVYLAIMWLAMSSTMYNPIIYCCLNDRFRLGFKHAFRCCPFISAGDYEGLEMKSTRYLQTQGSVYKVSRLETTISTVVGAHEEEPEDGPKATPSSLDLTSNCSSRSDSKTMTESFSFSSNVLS

Structure (SMILES)	inhibition of substance P-induced inositol phosphate generation (Substance-P receptor [1])	IC50 [2]	inhibition in vivo at 3 mg/kg (Gerbillinae [3])	IC50 [4]	IC50 (Substance-P receptor [5])	IC50 (Substance-P receptor [6])	inhibition in vivo at 1 mg/kg (Gerbillinae [7])
C[C@@H](O[C@H]1CN2C(=O)C(N)C[C@H]2[C@@H]1c1ccc(F)cc1)c1cc(C(F)(F)F)cc(C(F)(F)F)c1 (stereo in doubt; 3a) [listing 1 of 2 here]	92%	–	–	–	–	–	–
C[C@@H](O[C@H]1CN2C(=O)CC(N)[C@H]2[C@@H]1c1ccc(F)cc1)c1cc(C(F)(F)F)cc(C(F)(F)F)c1 (stereo in doubt; 15b)	87% and 63%	–	–	–	–	–	–
C[C@@H](O[C@H]1CN2C(=O)C(NCc3ccn[nH]3)C[C@H]2[C@@H]1c1ccc(F)cc1)c1cc(C(F)(F)F)cc(C(F)(F)F)c1 (some centres not stated)	55%	1470 nM	92%	598 nM	0.9 nM	0.06 nM	–
C[C@@H](O[C@H]1CN2C(=O)C(n3cnnc3)C[C@H]2[C@@H]1c1ccc(F)cc1)c1cc(C(F)(F)F)cc(C(F)(F)F)c1 (single isomer, unassigned) [listing 1 of 2 here]	–	5320 nM	–	–	1.8 nM	0.05 nM	0%
C[C@@H](O[C@H]1CN2C(=O)C(NCc3nn[nH]c3CN(C)C)C[C@H]2[C@@H]1c1ccc(F)cc1)c1cc(C(F)(F)F)cc(C(F)(F)F)c1 (some centres not stated)	40%	2410 nM	–	301 nM	1.4 nM	0.13 nM	88%
C[C@@H](O[C@H]1CN2C(=O)C(n3cnnc3)C[C@H]2[C@@H]1c1ccc(F)cc1)c1cc(C(F)(F)F)cc(C(F)(F)F)c1 (single isomer, unassigned) [listing 2 of 2 here]	74%	–	–	–	–	–	–
C[C@@H](O[C@H]1CN2C(=O)C(O)C[C@H]2[C@@H]1c1ccc(F)cc1)c1cc(C(F)(F)F)cc(C(F)(F)F)c1 (single isomer, unassigned) [listing 1 of 2 here]	90%	–	–	–	–	–	–
C[C@@H](O[C@H]1CN2C(=O)C(N)C[C@H]2[C@@H]1c1ccc(F)cc1)c1cc(C(F)(F)F)cc(C(F)(F)F)c1 (stereo in doubt; 3b)	59%	–	–	–	–	–	–
C[C@@H](O[C@H]1CN2C(=O)C(O)C[C@H]2[C@@H]1c1ccc(F)cc1)c1cc(C(F)(F)F)cc(C(F)(F)F)c1 (single isomer, unassigned) [listing 2 of 2 here]	–	5140 nM	95%	8060 nM	5.6 nM	0.14 nM	–
C[C@@H](O[C@H]1CN2C(=O)CC(n3cnnc3)[C@H]2[C@@H]1c1ccc(F)cc1)c1cc(C(F)(F)F)cc(C(F)(F)F)c1 (some centres not stated)	52%	7820 nM	–	> 10000 nM	0.83 nM	0.07 nM	0%
C[C@@H](O[C@H]1CN2C(=O)CC(C)(N)[C@H]2[C@@H]1c1ccc(F)cc1)c1cc(C(F)(F)F)cc(C(F)(F)F)c1 (some centres not stated)	45%	1400 nM	100%	767 nM	0.42 nM	0.08 nM	–
C[C@@H](O[C@H]1CN2C(=O)C(C)(O)C[C@H]2[C@@H]1c1ccc(F)cc1)c1cc(C(F)(F)F)cc(C(F)(F)F)c1 (single isomer, unassigned)	70%	–	–	–	–	–	–
C[C@@H](O[C@H]1CN2C(=O)CC(O)[C@H]2[C@@H]1c1ccc(F)cc1)c1cc(C(F)(F)F)cc(C(F)(F)F)c1 (single isomer, unassigned; 18a)	65%	–	–	–	–	–	–
C[C@@H](O[C@H]1CN2C(=O)CC(NCc3ccn[nH]3)[C@H]2[C@@H]1c1ccc(F)cc1)c1cc(C(F)(F)F)cc(C(F)(F)F)c1 (some centres not stated)	68%	2970 nM	94%	2390 nM	1.83 nM	0.13 nM	–
C[C@@H](O[C@H]1CN2C(=O)C(N)C[C@H]2[C@@H]1c1ccc(F)cc1)c1cc(C(F)(F)F)cc(C(F)(F)F)c1 (stereo in doubt; 3a) [listing 2 of 2 here]	–	2820 nM	99%	98 nM	2.1 nM	0.27 nM	–
C[C@@H](O[C@H]1CN2C(=O)CC(C)(O)[C@H]2[C@@H]1c1ccc(F)cc1)c1cc(C(F)(F)F)cc(C(F)(F)F)c1 (stereo in doubt; 20a)	28%	–	–	–	–	–	–
